From ChEMBL document CHEMBL4342526, “Exploration of the Structural Space in 4(3H)-Quinazolinone Antibacterials” (J Med Chem, 2020)
Converted amounts (≈) assume the structure as drawn.

Legend:
[1] = tested on: Streptococcus pneumoniae; assay: Antibacterial activity against Streptococcus pneumoniae ATCC 49619 measured after 16 to 20 hrs by microdilution method; assay type: functional
How it was run: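 CLSI broth microdilution: two-fold serial dilutions in triplicate in cation-adjusted Mueller–Hinton broth with 2% NaCl, inoculum 5 × 10^5 CFU/mL, incubated at 37 °C for 16–20 h. MIC is the lowest concentration preventing visible growth.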

[2] = Selectivity index, ratio of IC50 for human HeLa cells to MIC for clindamycin/erythromycin/spectinomycin-resistant mec-positive Staphylococcus aureus NRS70; assay type: toxicity
How it was run: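 HeLa cytotoxicity by XTT assay in triplicate, IC50 by nonlinear regression; ratio IC50 over broth microdilution MIC against NRS70.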

[3] = tested on: Staphylococcus aureus; assay: […] activity against clindamycin/erythromycin/spectinomycin-resistant mec-positive Staphylococcus aureus NRS70 incubated for 16 to 20 hrs followed by re-plating on agar plate; assay type: functional; conditions: read-out: MBC99.9
[4] = tested on: Staphylococcus aureus; assay: Antibacterial activity against Staphylococcus aureus ATCC 29213 measured after 16 to 20 hrs in presence of bovine serum albumin by microdilution method; assay type: functional
How it was run: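 S. aureus ATCC29213 MIC was run by CLSI microdilution in cation-adjusted Mueller–Hinton broth plus 2% NaCl, with and without 0.5% bovine serum albumin. Compounds were two-fold serially diluted in triplicate, inoculum was 5 × 10^5 CFU/mL, and plates were incubated at 37 °C for 16–20 h. The endpoint was the lowest concentration with no visible growth.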

[5] = Elimination half life in ICR mouse at 10 mg/kg, po administered via gavage by UV-UPLC analysis; assay type: ADME, organism-based; conditions: in vivo, read-out: beta t1/2 (converted)
[6] = AUC (0 to infinity) in ICR mouse at 10 mg/kg, po administered via gavage by UV-UPLC analysis; assay type: ADME, organism-based; design: dose 10 mg/kg, route oral, time infinity; conditions: in vivo
[7] = Time at which plasma concentration stays above in vitro MIC for clindamycin/erythromycin/spectinomycin-resistant mec-positive Staphylococcus aureus NRS70 in ICR mouse at 10 mg/kg, iv; assay type: ADME, organism-based; conditions: in vivo
How it was run: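 Female ICR mice given single iv tail-vein dose (50 μL of 2 or 4 mg/mL in 20% DMSO/10% Tween-80/70% water); terminal blood at 5, 40 min, 2, 4, 8 h, n = 2 per time point; plasma acetonitrile-precipitated with internal standard, UPLC-UV 285 nm on C18; time above MIC read from concentration profile.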

[8] = tested on: Staphylococcus aureus; assay: Antibacterial activity against clindamycin/erythromycin/spectinomycin-resistant mec-positive Staphylococcus aureus NRS70 measured after 16 to 20 hrs by microdilution method; assay type: functional
How it was run: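 CLSI broth microdilution; two-fold serial compound dilutions in triplicate in cation-adjusted Mueller–Hinton broth with 2% NaCl, inoculum 5 × 10^5 CFU/mL; 37 °C for 16–20 h; MIC = lowest concentration with no visible growth.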

[9] = Clearance in ICR mouse at 10 mg/kg, iv by UV-UPLC analysis relative to hepatic blood flow; assay type: ADME, organism-based; conditions: in vivo
How it was run: (§1)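 Female ICR mice, 6–8 weeks old, 20–25 g. Each received 50 μL by tail-vein injection (5 or 10 mg/kg) of a filter-sterilized 2 or 4 mg/mL solution in 20% DMSO/10% Tween-80/70% water. Terminal blood was collected and plasma harvested by centrifugation. Plasma was precipitated with acetonitrile containing internal standard, and the supernatant was analyzed by C18 UPLC with UV detection at 285 nm.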

[10] = AUC (0 to infinity) in ICR mouse at 10 mg/kg, iv by UV-UPLC analysis; assay type: ADME, organism-based; design: dose 10 mg/kg, time infinity, route intravenous; conditions: in vivo; how it was run: as §1
[11] = AUC (0 to last) in ICR mouse at 10 mg/kg, iv by UV-UPLC analysis; assay type: ADME, organism-based; design: dose 10 mg/kg, time 0 - last, route intravenous; conditions: in vivo; how it was run: as §1

For `N#Cc1ccc(/C=C/c2nc3ccccc3c(=O)n2-c2cc(C(=O)O)ccc2F)cc1`, the MIC [1] was 8 µg/mL (≈ 19.4 µM), the selectivity ratio [2] was 124 and the MBC [3] was greater than 128 µg/mL. The MIC [4] was 2 µg/mL, the half-life [5] was 11.2 h and the AUC(0-inf) [6] was 16800 ng·h/mL. The “T>MIC” value [7] was 4 h, the MIC [8] was 0.5 µg/mL (≈ 1.22 µM) and the CL [9] was less than 10%. It also gave an AUC(0-inf) [10] of 22000 ng·h/mL and an AUClast [11] of 1290 µg·min/mL.
